This note sets out measurements from ChEMBL document CHEMBL4304771, “Design, synthesis and biological activity of N-(2-phenoxy)ethyl imidazo[1,2-a]pyridine-3-carboxamides as new antitubercular agents” (Eur J Med Chem, 2019).

Assay [1] deals with Mycobacterium tuberculosis. Kind of assay: Antitubercular activity against multidrug resistant Mycobacterium tuberculosis isolate 9160 assessed as parasite growth inhibition measured after 7 days incubation by microplate alamar blue assay. Type of assay: functional. The note with it: isolate 9160, 168 h. Summed up: (§1)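 Strains grown to late log phase in 7H9 with 0.2% glycerol, 0.05% Tween 80 and 10% ADC. Cells washed, resuspended in PBS, filtered (8 µm) and frozen at -80 °C. Two-fold compound dilutions, 2 × 10⁵ CFU per well, 37 °C for 7 days. Tween 80 and Alamar blue then added for 16-24 h; fluorescence read at ex 530/em 590 nm. MIC = lowest concentration giving ≥90% fluorescence reduction versus mean of bacterium-only controls.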
A general note: The colour change of resazurin is a common sign of viable cells or microbes.

Assay [2] concerns Mycobacterium tuberculosis. Kind of assay: Antitubercular activity against multidrug resistant Mycobacterium tuberculosis isolate 11168 assessed as parasite growth inhibition measured after 7 days incubation by microplate alamar blue assay. The assay is classed as functional. The note with it: isolate 11168, 168 h. The method, boiled down:
as §1

SMILES strings stand for the structures. Converted amounts (≈) assume the structure as drawn.

For `COc1ccc2nc(C)c(C(=O)NCCOc3ccc(N4CC5CCCCC5C4)cc3)n2c1` (stereo unspecified), the MIC in assay [1] and in assay [2] was under 0.016 µg/mL throughout.

For `CCc1nc2ccc(Cl)cn2c1C(=O)NCc1ccc(N2CCC(c3ccc(OC(F)(F)F)cc3)CC2)cc1` [TELACEBEC], the MIC (as a rule, the lowest concentration found to suppress growth) in assay [1] was 0.057 µg/mL (≈ 0.102 µM); in assay [2] it was under 0.016 µg/mL.

Take `O=c1nc(N2CCN(CC3CCCCC3)CC2)sc2c([N+](=O)[O-])cc(C(F)(F)F)cc12` [MACOZINONE]: the minimum inhibitory concentration (MIC) worked out at 0.232 µg/mL (≈ 0.508 µM) in assay [1] and 0.116 µg/mL (≈ 0.254 µM) in assay [2].

Take `CCc1nc2ccc(Br)cn2c1C(=O)NCCOc1ccc(Br)cc1`: the values for the MIC in assay [1] and in assay [2] were 0.449 µg/mL (≈ 0.961 µM) and 0.125 µg/mL (≈ 0.268 µM), respectively.

Consider `CCc1nc2ccc(Cl)cn2c1C(=O)NCCOc1ccc(Cl)cc1`, for which the minimum inhibitory concentration (MIC) in assay [1] came out at 1 µg/mL (≈ 2.64 µM); in assay [2], 0.25 µg/mL (≈ 0.661 µM).

Regarding `CCc1nc2ccc(Br)cn2c1C(=O)NCCOc1ccc(N2CC3CCCCC3C2)cc1` (stereo unspecified), the MIC in assay [1] is 0.032 µg/mL (≈ 0.0626 µM); in assay [2], under 0.016 µg/mL.

On to `CCc1nc2ccc(Br)cn2c1C(=O)NCCOc1ccc(N2CCCCC2)cc1`, for which the minimal inhibitory concentration (MIC) in assay [1] and in assay [2] was under 0.016 µg/mL each time.

Take `CCc1nc2ccc(C)cn2c1C(=O)NCCOc1ccc(N2CC3CCCCC3C2)cc1` (stereo unspecified): the MIC was 0.024 µg/mL (≈ 0.0537 µM) in assay [1] and under 0.016 µg/mL in assay [2].

As to `CCc1nc2ccc(Cl)cn2c1C(=O)NCCOc1ccc(N2CCN(c3ccc(F)cc3)CC2)cc1`, the MIC in assay [1] is 0.016 µg/mL (≈ 0.0306 µM); in assay [2], under 0.016 µg/mL.

`CCc1nc2ccc(Cl)cn2c1C(=O)NCCOc1ccc(Br)cc1`: the results for the MIC in assay [1] and in assay [2] were 0.311 µg/mL (≈ 0.736 µM) and 0.063 µg/mL (≈ 0.149 µM), respectively.

As to `COc1ccc2nc(C)c(C(=O)NCCOc3ccc(Br)cc3)n2c1`, the MIC in assay [1] stood at 0.5 µg/mL (≈ 1.24 µM); in assay [2], 0.125 µg/mL (≈ 0.309 µM).

On to `COc1ccc(OCCNC(=O)c2c(C3CC3)nc3ccc(C)cn23)cc1`, for which the MIC was 0.429 µg/mL (≈ 1.17 µM) in assay [1] and under 0.016 µg/mL in assay [2].

Turning to `NNC(=O)c1ccncc1` [ISONIAZID], the minimal inhibitory concentration (MIC) in assay [1] and in assay [2] was over 40 µg/mL each time.

For `COc1ccc2nc(C)c(C(=O)NCCOc3ccc(N4CCC(C(F)(F)F)CC4)cc3)n2c1`, the MIC in assay [1] is 0.111 µg/mL (≈ 0.233 µM); in assay [2] it was under 0.016 µg/mL.

Regarding `CCc1nc2ccc(Cl)cn2c1C(=O)NCCOc1ccc(N(C)C)cc1`, the minimum inhibitory concentration (MIC) in assay [1] was 0.225 µg/mL (≈ 0.582 µM); in assay [2], under 0.016 µg/mL.

Turning to `CO[C@H]1/C=C/O[C@@]2(C)Oc3c(C)c(O)c4c(O)c(c(/C=N/N5CCN(C)CC5)c(O)c4c3C2=O)NC(=O)/C(C)=C\C=C\[C@H](C)[C@H](O)[C@@H](C)[C@@H](O)[C@@H](C)[C@H](OC(C)=O)[C@@H]1C` [RIFAMPIN], the values for the MIC in assay [1] and in assay [2] were 38.6 µg/mL (≈ 47 µM) and 36.9 µg/mL (≈ 44.8 µM), respectively.

Turning to `CCc1nc2ccc(C)cn2c1C(=O)NCCOc1ccc(OC)cc1`, the minimum inhibitory concentration (MIC) in assay [1] is 0.394 µg/mL (≈ 1.11 µM); in assay [2], under 0.016 µg/mL.

Turning to `CCc1nc2ccc(Br)cn2c1C(=O)NCCOc1ccc(N2CCC(C(F)(F)F)CC2)cc1`, the MIC was 0.13 µg/mL (≈ 0.241 µM) in assay [1] and under 0.016 µg/mL in assay [2].
